Shown is part of a subset that was picked to be rich in hits.
CHOP inhibitor = inhibitors of CHOP induction in ER stress response | CHO-K1 CHOP-promoter luciferase, tunicamycin-induced, 15-18 h | inhibition, % at 10 µM | hit rate 3.8% among 220,000 | AID 2732;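 active means compounds that reduced the stress-induced luciferase reporter signal by more than about 70% of percent inhibition, limit read from the data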;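 further: 0% = tunicamycin plus vehicle and 100% = wells without tunicamycin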
T cruzi inh = blocks replication of Trypanosoma cruzi | T. cruzi beta-gal in NIH3T3, luminescence, 90 h | inhibition, % (concentration not given with the values) | hit rate 1.4% among 300,000;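 active means mean inhibition across valid replicates above about 55%, limit read from the data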;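 further: signal also drops with host cell toxicity which is not excluded here; 0% = plate median of DMSO wells and 100% = zero luminescence signal; higher percent means less beta-gal luminescence so fewer parasites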
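Assay system: NIH/3T3 host cells with β-galactosidase reporter T. cruzi; input: 5,000 host fibroblasts per well; compound: single 50 nL compound addition per well in DMSO; timing: ≥90 h infection period, 3 h prior cell attachment; measured by: GalScreen β-gal luminescence, detergent lysis, 60 min; evaluation: percent inhibition of parasite-derived β-gal signal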
UPR CHOP act = activators of apoptotic arm of unfolded protein response (CHOP) | CHO-CHOP luciferase reporter, UPR activation, luminescence; percent of tunicamycin response over DMSO baseline | activation, % at 10 µM | hit rate 0.34% among 330,000;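 active means at 10 µM dose, activation of 40% or more, normalized to positive control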;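 further: 100% = tunicamycin at 10 µg/mL and 0% = DMSO alone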
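Test system: CHO-CHOP cells, stable luciferase reporter of PERK-eIF2a-CHOP signalling | Quantity: 500 CHO-CHOP cells per well | Buffer or medium: F12 plus 10% serum | Compound dosing: 10 µM single point, 0.5% DMSO | Schedule: 6 h compound treatment, 37 °C | Signal: Luciferase luminescence | Control set: Tunicamycin high control, DMSO low control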
XBP1 UPR activ = adaptive UPR (XBP1) activation; activation, % at 20 µM; hit rate 0.33% among 330,000; CHO-XBP1 luciferase reporter, IRE1-XBP1 UPR activation, luminescence; percent of tunicamycin response, DMSO as zero;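 active means versus positive control, 20 µM dose yields 30% or more activation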;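 further: 100% = tunicamycin at 10 µg/mL and 0% = DMSO only wells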
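Material – CHO cell line with stable XBP1 luciferase reporter · Buffer or medium – F12 plus 10% FBS · Compound – single point, 20 µM final compound, 1% DMSO · Schedule – 16-18 h cell attachment at 37 °C, then 6 h compound exposure · Signal – Steady-Glo luminescence read · Benchmarks – high control tunicamycin 10 µg/mL final, low control DMSO vehicle only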
L major viab = inhibitors of Leishmania major promastigote growth. Leishmania major promastigotes, resazurin fluorescence viability. inhibition, % at 10 µM. hit rate 9% among 200,000. AID 1063; in the data active means inhibition above about 50%;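 further: promastigotes grown with compound for 44 hours at 28 °C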
Dynein transport = dynein cargo transport inhibition; 3617.4 mouse cells, GR-EGFP nuclear translocation imaging; test concentration mostly 20 µM; stimulated with dexamethasone, 1 µM; hits give low values; z-score, hits read low; hit rate 0.47% among 220,000;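 active means plate z-score of nuclear minus cytoplasmic receptor signal below a set negative limit, without overly bright fluorescence or cell loss, cut at about -3.5 in these data, passing the limit was not always enough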;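 further: z-score of nuclear minus cytoplasmic ring GR-EGFP intensity difference per well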
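Buffer or medium – tet-free medium with charcoal-stripped serum · Signal – automated 10x imaging of fixed Hoechst-stained cells · Also added – dexamethasone agonist, 1.0 µM final, for 30 min · Incubation – induction 48 h, compound 1 h, agonist 30 min · Read-out – GR-EGFP nuclear translocation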
An asterisk follows results filed as active; . = no result given.

SMILES | CHOP inhibitor | T cruzi inh | UPR CHOP act | XBP1 UPR activ | L major viab | Dynein transport
CCOC(=O)C1(CCOc2ccccc2)CCN(Cc2ccc(O)c(OCC)c2)CC1 | . | -19.0 | 5.7 | -0.2 | . | .
O=C(O)CCCC(=O)Nc1ccc(Sc2ccc([N+](=O)[O-])cc2)cc1 | -23.6 | -2.5 | -1.1 | -2.0 | -2.3 | 0.172
CC(=O)Nc1ccc2nc(SCC(=O)O)sc2c1 | -14.2 | -2.3 | 2.5 | 0.3 | 2.5 | -0.762
Fc1ccccc1NC(=S)N1CCN(Cc2ccc3c(c2)OCO3)CC1 | 14.9 | -8.5 | -0.3 | -4.7 | 11.7 | -0.506
Cc1ccc(OCCCn2ccnc2)cc1C | 40.4 | 41.5 | -1.8 | -4.3 | 99.6* | -0.0795
COc1cccc(Nc2nc3ccccc3n3nnnc23)c1 | 88.5* | 7.4 | 2.7 | 10.7 | 0.7 | 1.92
O=C(NC1CCCCC1)c1cc(S(=O)(=O)N2CCCC2)ccc1Cl | . | -3.4 | 1.0 | -0.6 | . | .
Cc1ccc(C)c(NS(=O)(=O)c2cc(C(=O)NCCSC3CCCCC3)ccc2C)c1 | 69.7 | 28.1 | -1.6 | -3.3 | 97.0* | 0.531
COc1ccc(Nc2nc(NN)nc(Nc3ccc(OC)cc3)n2)cc1 | . | 4.4 | 2.1 | -2.3 | . | .
O=C(Nc1cccc(C(F)(F)F)c1)NC1CCCCC1 | 86.6* | 14.8 | 1.1 | -8.3 | 4.3 | -0.405
CC(C)n1cc(CN2CCN(C)C(CCO)C2)c2ccccc21 (configuration not stated) | . | 59.3* | -2.3 | -3.0 | . | .
CCOc1ccccc1N1CC(C(=O)Nc2cc(S(C)(=O)=O)ccc2Cl)CC1=O (configuration not stated) | . | 1.1 | -1.3 | -2.3 | . | .
CCOC(=O)c1sc(NCc2ccco2)c(-c2nc3ccccc3s2)c1N | 21.9 | 19.0 | 6.6 | -2.1 | -3.6 | -0.359
O=C(c1cc2ccccc2oc1=O)N(Cc1ccccc1)Cc1ccc2c(c1)OCO2 | -0.9 | 14.5 | 0.3 | 1.4 | 61.0* | -0.0299
O=C(NCc1ccon1)C1CCC(=O)N(CCc2ccc(Cl)cc2)C1 (configuration not stated) | . | -5.8 | 0.5 | -6.6 | . | .
Cc1ccc(Cn2cnc3ccccc32)cc1 | 22.6 | 49.9 | 1.3 | 1.4 | 77.5* | -0.732
CCCCn1c(N)c(N(CC(C)C)C(=O)C2CCCO2)c(=O)[nH]c1=O (configuration not stated) | . | -3.9 | 0.7 | 0.2 | . | .
Cc1cc(C)c(C(=O)C(C)OC(=O)c2ccccn2)cc1C (configuration not stated) | . | -6.5 | -1.5 | -4.2 | . | .
CCCn1c(=N)c(S(=O)(=O)c2ccccc2)cc2c(=O)n3cccc(C)c3nc21 | . | 31.6 | -0.4 | 1.7 | . | .
CC(C)c1ccc(CN(C)CC(O)c2ccccc2)cc1 (configuration not stated) | 5.2 | 22.1 | -0.5 | -2.6 | 74.7* | 1.23
O=C(NC1CCCC1)C(c1ccccc1)N(Cc1ccc2c(c1)OCO2)C(=O)Cc1cccs1 (configuration not stated) | -4.3 | -18.1 | -1.3 | -1.5 | 82.1* | -0.616
CC(=O)Nc1ccc(NC(=O)c2ccc(N(C)S(=O)(=O)c3ccc(C)cc3)cc2)cc1 | . | 7.9 | -1.6 | -6.3 | . | .
CCOC(=O)/C(C#N)=C/c1c(N2CCN(c3ccccc3)CC2)nc2ccccn2c1=O | . | 13.5 | -1.1 | -2.5 | . | .
Cc1ccc(N2C(=O)C3CCCN3C2=S)c(C)c1 (configuration not stated) | . | . | -1.4 | -2.5 | . | .
Cc1ccc2ccccc2[n+]1CCCS(=O)(=O)[O-] | 9.9 | 10.5 | 3.8 | -2.4 | 4.3 | -0.627
SMILES | CHOP inhibitor | T cruzi inh | UPR CHOP act | XBP1 UPR activ | L major viab | Dynein transport
CC(=O)Oc1ccccc1C(=O)NC(C)CCc1ccccc1 (configuration not stated) | . | -9.9 | -0.8 | -4.0 | . | .
COc1ccc(CN(Cc2cc3cccc(C)c3[nH]c2=O)C(=O)N(C)C)cc1 | 10.2 | -24.8 | -0.5 | -2.5 | -2.9 | -0.149
Cc1ccc(NC(=O)CSc2ccc(Br)cc2)cc1S(=O)(=O)N1CCOCC1 | . | 13.6 | 1.6 | -2.1 | . | .
COc1cccc(C(Nc2ccccn2)c2c(NC(=O)c3ccco3)sc(C)c2C)c1 (configuration not stated) | 19.4 | 59.2* | -2.0 | 1.3 | 26.8 | -0.425
CCCCOP(=O)(OCCCC)C(Nc1ccccc1)c1ccc2c(c1)OCO2 (configuration not stated) | 91.1* | 10.0 | . | . | 0.9 | 0.0439
CCC(C)(C)NC(=O)C(c1ccc(OC)cc1)N(C(=O)CCC(=O)Nc1cc(C)on1)c1cccc(OC)c1 (configuration not stated) | . | 1.2 | -2.7 | 2.0 | . | .
CC1CCN(C(C)C(=O)Nc2ccccc2-c2ccccc2)CC1 (configuration not stated) | 69.6 | 6.0 | -0.4 | 0.9 | 51.0* | 0.448
CCN(C(=O)CSc1nnc2c3ccccc3n(CC)c2n1)C1CCS(=O)(=O)C1 (configuration not stated) | -8.2 | 0.5 | -0.2 | 0.6 | -0.7 | -0.15
Cn1c(SCC(=O)c2ccc(O)c(O)c2)nnc1-c1ccccc1 | . | -11.7 | 0.8 | 0.5 | . | .
COc1ccc(NC(=O)Nc2cc(C)ccc2OC(F)F)c(OC)c1 | 5.8 | 14.7 | 1.7 | -3.6 | 67.3* | -1.22
Cc1ccc2oc3nc(C)c(C(=O)Nc4cccc(C(F)(F)F)c4)cc3c(=O)c2c1 | 29.0 | 9.4 | 4.1 | -1.3 | -4.2 | 0.309
Cc1cc(/C=C2\SC(=Nc3ccccc3)NC2=O)c(C)n1-c1ccc(S(N)(=O)=O)cc1 | 92.3* | 8.3 | 0.4 | 6.7 | 3.2 | 1.35
O=C1N[C@@H](Cc2ccccc2)C(=O)N2[C@@H]3N(S(=O)(=O)c4ccccc4)c4ccccc4[C@]3(Br)C[C@@H]12 | . | 10.8 | 0.6 | 0.1 | . | .
COc1ccc(CCC(C)NC(=O)Cc2ccc(OC)c(OC)c2)c(OC)c1 (configuration not stated) | . | 10.4 | -2.1 | -3.9 | . | .
Cc1ccc(Nc2nc3ccccc3[nH]2)nc1 | -42.6 | 36.0 | 4.0 | 2.6 | 100.5* | 0.0738
Cc1ccn2c(Nc3ccccc3C)c(-c3ccccn3)nc2c1 | 88.2* | 49.6 | 16.0 | 11.0 | 100.7* | -0.0626
COc1cccc(-c2c(C#N)c(SC)nc3cc(C)nn23)c1 | -5.5 | 0.1 | -0.2 | 4.6 | . | -0.183
Cc1ccccc1/C=c1\s/c(=C\C(=O)C(C)(C)C)[nH]c1=O | 81.8* | 11.6 | 0.6 | 0.2 | 25.3 | -0.385
O=C(CCN1C(=O)/C(=C/c2ccccc2Cl)SC1=S)Nc1ccccn1 | . | -9.9 | 1.0 | -0.5 | . | .
Cc1cc(C)c(NC(=O)C[C@H](CC(=O)O)c2cccc3ccccc23)c(C(=O)N2CCC3(CCCC3)CC2)c1 | -51.1 | . | . | . | . | .
Cc1cc(C)nc(NC(=NCCc2c[nH]c3ccccc23)NC(=O)Nc2ccc(Cl)c(Cl)c2)n1 | 53.0 | 62.2* | 0.1 | -3.4 | 98.2* | -0.101
O=C(Cn1cnc([N+](=O)[O-])n1)NCc1ccccc1 | 14.3 | 79.4* | 1.1 | -1.3 | 25.7 | -0.788
COC(=O)c1[nH]c2cccc(OC)c2c1NC(=O)CCN1CCN(c2cccc(Cl)c2)CC1 | 19.0 | . | . | . | 100.3* | -0.866
CCCCC(=O)NC(c1ccccc1Cl)c1c(O)ccc2ccccc12 (configuration not stated) | 46.2 | 25.6 | 1.0 | -0.1 | 99.3* | 0.222
O=C(/C=C/c1ccccc1)NC(=S)Nc1ccccc1C(=O)NC1CCCCC1 | 44.7 | 8.7 | -2.9 | -4.9 | 99.5* | -1.04

High-throughput results deposited in PubChem BioAssay by several laboratories.
